Measured values from ChEMBL document CHEMBL1649408, “Synthesis and in vitro antimycobacterial activity of 8-OCH(3) ciprofloxacin methylene and ethylene isatin derivatives” (Eur J Med Chem, 2011).
Values after ≈ are worked out from the molar mass of the structure shown.

Legend:
[1] = system: Mycobacterium tuberculosis; experiment: Antimycobacterial activity against multidrug-resistant Mycobacterium tuberculosis 09710 after 7 days by serial double dilution technique; format: functional; conditions: Mycobacterium tuberculosis, 09710, 168 h
Outline: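 MDR strain (resistant to RIF, INH, EMB, SM), clinical isolate, tested by rapid direct susceptibility test. Compounds two-fold diluted in 2× Advanced Middlebrook 7H9 broth, final 256 to 1 µg/ml, mixed 1:1 with suspension containing 4 × 10^-3 mg cells. Incubated sealed at 37 °C in wet box; read at 3 days, redetermined at 7 days by high-magnification visual system. MIC = complete growth inhibition.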

[2] = system: Mycobacterium tuberculosis; experiment: Ratio of compound MIC to ciprofloxacin MIC for multidrug-resistant Mycobacterium tuberculosis 09710; format: functional

**Q.** Which MIC [1] does the source give for `COc1c(N2CCNCC2)c(F)cc2c(=O)c(C(=O)O)cn(C3CC3)c12` here?
**A.** Its MIC is 11.1 µM (≈ 4 µg/mL).

**Q.** Which MIC [1] does the source give for `COc1c(N2CCN(CN3C(=O)C(=O)c4ccccc43)CC2)c(F)cc2c(=O)c(C(=O)O)cn(C3CC3)c12` here?
**A.** The MIC was 30.8 µM (≈ 16 µg/mL).

**Q.** `COc1c(N2CCN(CN3C(=O)C(=O)c4cc(F)ccc43)CC2)c(F)cc2c(=O)c(C(=O)O)cn(C3CC3)c12` was tested. Which MIC [1] did it give?
**A.** The MIC was 14.9 µM (≈ 8.01 µg/mL).

**Q.** Which MIC [1] does the source give for `COc1c(N2CCN(CN3C(=O)/C(=N\O)c4ccccc43)CC2)c(F)cc2c(=O)c(C(=O)O)cn(C3CC3)c12` here?
**A.** The MIC was 29.9 µM (≈ 16 µg/mL).

**Q.** How did the MIC [1] turn out when `COc1c(N2CCN(CN3C(=O)/C(=N\O)c4cc(F)ccc43)CC2)c(F)cc2c(=O)c(C(=O)O)cn(C3CC3)c12` was run?
**A.** Its MIC is 14.5 µM (≈ 8.01 µg/mL).

**Q.** With `CO/N=C1\C(=O)N(CN2CCN(c3c(F)cc4c(=O)c(C(=O)O)cn(C5CC5)c4c3OC)CC2)c2ccccc21` as the compound, how does the MIC [1] read?
**A.** The MIC was 14.6 µM (≈ 8.01 µg/mL).

**Q.** Which MIC [1] does the source give for `CO/N=C1\C(=O)N(CN2CCN(c3c(F)cc4c(=O)c(C(=O)O)cn(C5CC5)c4c3OC)CC2)c2ccc(F)cc21` here?
**A.** Its MIC is 7.05 µM (≈ 4 µg/mL).

**Q.** And the Ratio [2]?
**A.** Its Ratio is 3.5.

**Q.** With `CCO/N=C1\C(=O)N(CN2CCN(c3c(F)cc4c(=O)c(C(=O)O)cn(C5CC5)c4c3OC)CC2)c2ccccc21` as the compound, how does the MIC [1] read?
**A.** The MIC was 28.4 µM (≈ 16 µg/mL).

**Q.** Which results are given for `COc1c(N2CCN(CN3C(=O)/C(=N\NC(N)=O)c4ccccc43)CC2)c(F)cc2c(=O)c(C(=O)O)cn(C3CC3)c12`?
**A.** MIC [1]: 6.93 µM (≈ 4 µg/mL); Ratio [2]: 3.5

**Q.** Which MIC [1] does the source give for `COc1c(N2CCN(CN3C(=O)/C(=N\NC(N)=O)c4cc(F)ccc43)CC2)c(F)cc2c(=O)c(C(=O)O)cn(C3CC3)c12` here?
**A.** Its MIC is 6.72 µM (≈ 4 µg/mL).

**Q.** What about the Ratio [2] of the same compound?
**A.** The Ratio was 3.5.

**Q.** `COc1c(N2CCN(CN3C(=O)/C(=N\NC(N)=S)c4ccccc43)CC2)c(F)cc2c(=O)c(C(=O)O)cn(C3CC3)c12` was tested. Which MIC [1] did it give?
**A.** Its MIC is 6.75 µM (≈ 4.01 µg/mL).

**Q.** And the Ratio [2]?
**A.** Its Ratio is 3.5.

**Q.** With `O=C(O)c1cn(C2CC2)c2cc(N3CCNCC3)c(F)cc2c1=O` [CIPROFLOXACIN] as the compound, how does the MIC [1] read?
**A.** The MIC was 24.2 µM (≈ 8.01 µg/mL).

**Q.** How did the MIC [1] turn out when `NNC(=O)c1ccncc1` [ISONIAZID] was run?
**A.** Its MIC is 467 µM (≈ 64 µg/mL).

**Q.** Which MIC [1] does the source give for `CO[C@H]1/C=C/O[C@@]2(C)Oc3c(C)c(O)c4c(O)c(c(/C=N/N5CCN(C)CC5)c(O)c4c3C2=O)NC(=O)/C(C)=C\C=C\[C@H](C)[C@H](O)[C@@H](C)[C@@H](O)[C@@H](C)[C@H](OC(C)=O)[C@@H]1C` [RIFAMPIN] here?
**A.** The MIC was greater than 311 µM.
